Test results taken from ChEMBL document CHEMBL2396529, “Synthesis and anticancer mechanism investigation of dual Hsp27 and tubulin inhibitors” (J Med Chem, 2013).
Calls of active or inactive are those of the source. The calls are words filed in the database; no cut-off is given here.

Experiments:
SK-BR-3 = assay: Antiproliferative activity against human SKBR3 cells after 48 hrs by MTT assay; assay type: functional, cell-based; settings: SK-BR-3, 48 h
Summary of the method: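 MTT assay on SKBR-3 cells (RPMI 1640, 10% heat-inactivated FBS, 37 °C, 5% CO2), seeded 24 h before dosing, then exposed 48 h to a concentration series in DMSO (final ≤0.1%) with vehicle-matched controls. Afterwards 0.5 mg/mL MTT for 2 h, formazan dissolved in DMSO, A570 read, six replicates. IC50 from nonlinear regression.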

[1] = biological target: Heat shock protein beta-1 (Homo sapiens) (UniProt P04792); assay: Inhibition of HSP27 (unknown origin) assessed as increase in DTT-induced insulin B chain aggregation at 10 uM incubated for 5 mins prior to DTT-treatment measured after 30 mins by spectrophotometric analysis relative to control
Heat shock protein beta-1 (Homo sapiens), sequence (P04792 whole entry): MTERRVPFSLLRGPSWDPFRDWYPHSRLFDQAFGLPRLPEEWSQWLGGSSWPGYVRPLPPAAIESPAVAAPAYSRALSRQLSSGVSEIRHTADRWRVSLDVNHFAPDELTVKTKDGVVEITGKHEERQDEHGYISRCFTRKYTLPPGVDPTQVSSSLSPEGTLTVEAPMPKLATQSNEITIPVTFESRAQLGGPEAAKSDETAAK

Bos taurus = species on record: Bos taurus; settings: 100 uM
[2] = biological target: Heat shock protein beta-1 (Homo sapiens) (UniProt P04792); assay: Inhibition of HSP27 (unknown origin) assessed as increase in DTT-induced insulin B chain aggregation at 5 uM incubated for 5 mins prior to DTT-treatment measured after 30 mins by spectrophotometric analysis relative to control

Row | Structure (SMILES) | IC50 (SK-BR-3) [nM] | also measured
1 | CCCCCCOc1cc(NC(=O)c2ccc3ccccc3c2)ccc1N(C)S(C)(=O)=O | 64300 | –
2 | Cc1ccc(C)c(COc2cc(NC(=O)c3ccc(I)cc3)ccc2N(C)S(=O)(=O)C(F)(F)F)c1 | 13500 | –
3 | CS(=O)(=O)Nc1ccc([N+](=O)[O-])cc1Oc1ccccc1 [NIMESULIDE] | 100000 | inhibition [1]: inactive; inhibition (Bos taurus): 14%
4 | Cc1ccc(C)c(COc2cc(NC(=O)c3ccc4c(c3)OCO4)ccc2N(C)S(=O)(=O)C(F)(F)F)c1 | 21800 | –
5 | CCCCCCOc1cc(NC(=O)c2ccc(OC)cc2)ccc1N(C)S(C)(=O)=O | 20000 | –
6 | CCCCCCOc1cc(NC(=O)c2ccc(I)cc2)ccc1N(C)S(C)(=O)=O | 12700 | –
7 | COc1ccc(C(=O)Nc2ccc(N(C)S(C)(=O)=O)c(OCc3cc(C)ccc3C)c2)cc1 | – | inhibition [1]: 30%
8 | Cc1ccc(C)c(COc2cc(NC(=O)c3ccc(I)cc3)ccc2N(C)S(C)(=O)=O)c1 | – | inhibition [1]: 28%
9 | Cc1ccc(C(F)(F)F)cc1COc1cc(NC(=O)c2ccc3ccccc3c2)ccc1N(C)S(C)(=O)=O | 18400 | –
10 | CCCCCCOc1cc(NC(=O)c2ccc(Br)cc2)ccc1N(C)S(C)(=O)=O | 39900 | –
11 | Cc1ccc(C)c(COc2cc(NC(=O)c3ccc4ccccc4c3)ccc2N(C)S(=O)(=O)C(F)(F)F)c1 | 41400 | –
12 | Cc1ccc(C)c(COc2cc(NC(=O)c3ccc(Br)cc3)ccc2N(C)S(=O)(=O)C(F)(F)F)c1 | 36400 | –
13 | COc1ccc(C(=O)Nc2ccc(N(C)S(=O)(=O)C(F)(F)F)c(OCc3cc(C)ccc3C)c2)cc1OC | 39300 | –
14 | Cc1ccc(C(F)(F)F)cc1COc1cc(NC(=O)c2ccc(Br)cc2)ccc1N(C)S(C)(=O)=O | 9490 | –
15 | Cc1ccc(C)c(COc2cc(NC(=O)C3CCCCC3)ccc2N(C)S(C)(=O)=O)c1 | – | inhibition [2]: 29%
16 | CCCCCCOc1cc(NC(=O)c2ccc3c(c2)OCO3)ccc1N(C)S(C)(=O)=O | 28800 | –
17 | CCCCCCOc1cc(NC(=O)c2ccc(OC)c(OC)c2)ccc1N(C)S(C)(=O)=O | 100000 | –
18 | Cc1ccc(C(F)(F)F)cc1COc1cc(NC(=O)c2ccc3c(c2)OCO3)ccc1N(C)S(C)(=O)=O | 14700 | –
19 | COc1ccc(C(=O)Nc2ccc(N(C)S(C)(=O)=O)c(OCc3cc(C(F)(F)F)ccc3C)c2)cc1OC | 16900 | –

Second part, led by results:

Row | IC50 (SK-BR-3) [nM] | Structure (SMILES) | also measured
20 | 110 | COc1ccc(C(=O)Nc2ccc(N(C)S(=O)(=O)C(F)(F)F)c(OCc3cc(OC)ccc3OC)c2)cc1 | –
21 | 9.58 | COc1ccc(OC)c(COc2cc(NC(=O)c3ccc(Br)cc3)ccc2NS(C)(=O)=O)c1 | –
22 | 660 | CN(c1ccc(NC(=O)c2ccc(I)cc2)cc1OCc1cc(Cl)ccc1Cl)S(C)(=O)=O | –
23 | 470 | COc1ccc(OC)c(COc2cc(NC(=O)c3ccc(Br)cc3)ccc2N(C)S(=O)(=O)C(F)(F)F)c1 | –
24 | 2850 | CN(c1ccc(NC(=O)c2ccc3c(c2)OCO3)cc1OCc1cc(Cl)ccc1Cl)S(C)(=O)=O | –
25 | 35.2 | COc1ccc(OC)c(COc2cc(NC(=O)c3ccc4c(c3)OCO4)ccc2NS(C)(=O)=O)c1 | –
26 | 2210 | CN(c1ccc(NC(=O)c2ccc3ccccc3c2)cc1OCc1cc(Cl)ccc1Cl)S(C)(=O)=O | –
27 | 3.51 | COc1ccc(OC)c(COc2cc(NC(=O)c3ccc(Br)cc3)ccc2N(C)S(C)(=O)=O)c1 | –
28 | 7.52 | COc1ccc(OC)c(COc2cc(NC(=O)c3ccc4c(c3)OCO4)ccc2N(C)S(C)(=O)=O)c1 | –
29 | 3730 | COc1ccc(C(=O)Nc2ccc(N(C)S(C)(=O)=O)c(OCc3cc(Cl)ccc3Cl)c2)cc1OC | –
30 | 11.8 | COc1ccc(OC)c(COc2cc(NC(=O)c3ccc(I)cc3)ccc2NS(C)(=O)=O)c1 | –
31 | 13.4 | COc1ccc(C(=O)Nc2ccc(NS(C)(=O)=O)c(OCc3cc(OC)ccc3OC)c2)cc1 | –
32 | 16.6 | COc1ccc(OC)c(COc2cc(NC(=O)c3ccc4ccccc4c3)ccc2N(C)S(C)(=O)=O)c1 | –
33 | 550 | COc1ccc(OC)c(COc2cc(NC(=O)c3ccc(OC)c(OC)c3)ccc2N(C)S(=O)(=O)C(F)(F)F)c1 | –
34 | 710 | COc1ccc(OC)c(COc2cc(NC(=O)c3ccc4c(c3)OCO4)ccc2N(C)S(=O)(=O)C(F)(F)F)c1 | –
35 | 2030 | COc1ccc(C(=O)Nc2ccc(N(C)S(C)(=O)=O)c(OCc3cc(C(F)(F)F)ccc3C)c2)cc1 | –
36 | 13.3 | COc1ccc(OC)c(COc2cc(NC(=O)c3ccc4ccccc4c3)ccc2NS(C)(=O)=O)c1 | –
37 | 510 | COc1ccc(OC)c(COc2cc(NC(=O)c3ccc(I)cc3)ccc2N(C)S(=O)(=O)C(F)(F)F)c1 | –
38 | 11 | COc1ccc(OC)c(COc2cc(NC(=O)c3ccc(OC)c(OC)c3)ccc2NS(C)(=O)=O)c1 | –
39 | 2.61 | COc1ccc(OC)c(COc2cc(NC(=O)c3ccc(OC)c(OC)c3)ccc2N(C)S(C)(=O)=O)c1 | –
40 | 3500 | Cc1ccc(C(F)(F)F)cc1COc1cc(NC(=O)c2ccc(I)cc2)ccc1N(C)S(C)(=O)=O | –
41 | 2290 | CN(c1ccc(NC(=O)c2ccc(Br)cc2)cc1OCc1cc(Cl)ccc1Cl)S(C)(=O)=O | –
42 | 490 | COc1ccc(C(=O)Nc2ccc(N(C)S(C)(=O)=O)c(OCc3cc(Cl)ccc3Cl)c2)cc1 | –
43 | 200 | COc1ccc(OC)c(COc2cc(NC(=O)c3ccc4ccccc4c3)ccc2N(C)S(=O)(=O)C(F)(F)F)c1 | –
44 | 5320 | COc1ccc(C(=O)Nc2ccc(N(C)S(=O)(=O)C(F)(F)F)c(OCc3cc(C)ccc3C)c2)cc1 | –
